Results on 3 compounds are retold here after ChEMBL document CHEMBL1165988, “Dithiolopyrrolone antibiotic formation induced by adding valeric acid to the culture broth of Saccharothrix algeriensis” (2010).

≈ marks a conversion by molar mass, not a printed value.

Common to all, as to type: functional
The subject of assay [1] is Fusarium verticillioides. The assay can be described thus: Antimicrobial activity against Fusarium moniliforme after 48 to 72 hrs by agar dilution method. The gist of the method:
(§1)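 Filamentous fungi and yeasts tested by conventional agar dilution on ISP2 medium to give MIC; plates incubated at 28 °C and read after 48-72 h; each test repeated four times.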

In assay [2] the test system is Saccharomyces cerevisiae. The assay can be described thus: Antimicrobial activity against Saccharomyces cerevisiae ATCC 4226 after 48 to 72 hrs by agar dilution method. The gist of the method: as §1
(In agar dilution, organisms are placed on agar that contains the substance at set levels.)

Assay [3] concerns Fusarium graminearum. The assay can be described thus: Antimicrobial activity against Fusarium graminearum after 48 to 72 hrs by agar dilution method. The gist of the method: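 Agar dilution MIC on ISP2 medium; fungal plates incubated 48-72 h at 28 °C; each test repeated four times.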
Assay [4] relates to Heyndrickxia coagulans. Kind of assay: Antimicrobial activity against Bacillus coagulans CIP 6625 after 24 to 48 hrs by agar dilution method. In short, it runs like this:
(§2)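 MIC determined by conventional agar dilution on ISP2 medium; bacterial plates incubated at 37 °C and read for growth inhibition after 24-48 h; each test repeated four times.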

In assay [5] the test system is Aspergillus carbonarius. Kind of assay: Antimicrobial activity against Aspergillus carbonarius M333 after 48 to 72 hrs by agar dilution method. In short, it runs like this:
as §1

Assay [6] deals with Fusarium culmorum. The assay can be described thus: Antimicrobial activity against Fusarium culmorum after 48 to 72 hrs by agar dilution method. The gist of the method:
as §1

For assay [7], the system named is Salmonella enterica. The assay can be described thus: Antimicrobial activity against Salmonella enterica CIP 81.3 after 24 to 48 hrs by agar dilution method. In short, it runs like this: as §2
Assay [8] relates to Penicillium expansum. Kind of assay: Antimicrobial activity against Penicillium expansum after 48 to 72 hrs by agar dilution method. The gist of the method: as §1
In assay [9] the test system is Micrococcus luteus. Kind of assay: Antimicrobial activity against Micrococcus luteus ATCC 9314 after 24 to 48 hrs by agar dilution method. The gist of the method:
as §2

For assay [10], the system named is Agrobacterium tumefaciens. The assay can be described thus: Antimicrobial activity against Agrobacterium tumefaciens no. 2410 LB after 24 to 48 hrs by agar dilution method. The gist of the method:
as §2

The subject of assay [11] is Escherichia coli. Kind of assay: Antimicrobial activity against Escherichia coli ATCC 10536 after 24 to 48 hrs by agar dilution method. The gist of the method: as §2
The subject of assay [12] is Pseudomonas aeruginosa. Kind of assay: Antimicrobial activity against Pseudomonas aeruginosa CIP A22 after 24 to 48 hrs by agar dilution method. The gist of the method: as §2
For assay [13], the system named is Klebsiella pneumoniae. The assay can be described thus: Antimicrobial activity against Klebsiella pneumoniae CIP 82.91 after 24 to 48 hrs by agar dilution method. In short, it runs like this:
as §2

The test system of assay [14] is Umbelopsis ramanniana. The assay can be described thus: Antimicrobial activity against Mucor ramannianus NRRL 1829 after 48 to 72 hrs by agar dilution method. The gist of the method: as §1
Assay [15] deals with Bacillus subtilis. The assay can be described thus: Antimicrobial activity against Bacillus subtilis ATCC 6633 after 24 to 48 hrs by agar dilution method. The gist of the method: as §2
For assay [16], the system named is Staphylococcus aureus. The assay can be described thus: Antimicrobial activity against Staphylococcus aureus CIP 7625 after 24 to 48 hrs by agar dilution method. The gist of the method:
as §2

Assay [17] concerns Listeria monocytogenes. The assay can be described thus: Antimicrobial activity against Listeria monocytogenes CIP 82110 after 24 to 48 hrs by agar dilution method. In short, it runs like this: as §2
Assay [18] deals with Candida albicans. The assay can be described thus: Antimicrobial activity against Candida albicans IPA 200 after 48 to 72 hrs by agar dilution method. The gist of the method: as §1
Assay [19] deals with Fusarium equiseti. Kind of assay: Antimicrobial activity against Fusarium equiseti after 48 to 72 hrs by agar dilution method. In short, it runs like this: as §1
Assay [20] has as its system Fusarium oxysporum. The assay can be described thus: Antimicrobial activity against Fusarium oxysporum f.sp. lini (Foln 3-5) after 48 to 72 hrs by agar dilution method. In short, it runs like this: as §1

What is called MIC is the least concentration at which growth counts as inhibited. A lower MIC goes with inhibition by little substance. Take `CCC(=O)Nc1c2sscc-2n(C)c1=O` [AUREOTHRICIN]: the MIC in assay [1] is 75 µg/mL (≈ 310 µM); in assay [2] it was 40 µg/mL (≈ 165 µM); in assay [3], 75 µg/mL (≈ 310 µM); in [4], 20 µg/mL (≈ 82.5 µM); in assay [5], 40 µg/mL (≈ 165 µM); in [6], 20 µg/mL (≈ 82.5 µM). Besides, the MIC in [7] is greater than 100 µg/mL; in [8], 20 µg/mL (≈ 82.5 µM); in assay [9], 20 µg/mL (≈ 82.5 µM); in assay [10], greater than 100 µg/mL; in assay [11], 75 µg/mL (≈ 310 µM); in assay [12], greater than 100 µg/mL. For the same compound, the MIC is greater than 100 µg/mL in assay [13]; 20 µg/mL (≈ 82.5 µM) in assay [14]; 20 µg/mL (≈ 82.5 µM) in assay [15]; 100 µg/mL (≈ 413 µM) in assay [16]; greater than 100 µg/mL in assay [17]; 75 µg/mL (≈ 310 µM) in assay [18]. Further, the MIC in assay [19] was 20 µg/mL (≈ 82.5 µM); in [20], 40 µg/mL (≈ 165 µM).
`Cn1c2cssc-2c(NC=O)c1=O` [FORMYLPYRROTHINE]: the MIC in [1] was 75 µg/mL (≈ 350 µM); in assay [2], 75 µg/mL (≈ 350 µM); in assay [3] it was 40 µg/mL (≈ 187 µM); in [4] it was 2 µg/mL (≈ 9.33 µM); in assay [5] it was 50 µg/mL (≈ 233 µM); in [6], 10 µg/mL (≈ 46.7 µM). Also, the minimal inhibitory concentration (MIC) is greater than 100 µg/mL in assay [7]; 3 µg/mL (≈ 14 µM) in assay [8]; 3 µg/mL (≈ 14 µM) in [9]; greater than 100 µg/mL in assay [10]; 40 µg/mL (≈ 187 µM) in assay [11]; greater than 100 µg/mL in assay [12]. The MIC was greater than 100 µg/mL in assay [13]; 10 µg/mL (≈ 46.7 µM) in assay [14]; 2 µg/mL (≈ 9.33 µM) in assay [15]; 2 µg/mL (≈ 9.33 µM) in assay [16]; 20 µg/mL (≈ 93.3 µM) in assay [17]; 75 µg/mL (≈ 350 µM) in [18]. Further, the MIC was determined as 10 µg/mL (≈ 46.7 µM) in assay [19] and 30 µg/mL (≈ 140 µM) in assay [20].
Turning to `CCCCC(=O)Nc1c2sscc-2n(C)c1=O` [VALERYLPYRROTHINE], the MIC stood at 75 µg/mL (≈ 277 µM) in assay [1]; 10 µg/mL (≈ 37 µM) in assay [2]; 75 µg/mL (≈ 277 µM) in assay [3]; 20 µg/mL (≈ 74 µM) in assay [4]; 20 µg/mL (≈ 74 µM) in assay [5]; 20 µg/mL (≈ 74 µM) in [6]. The minimal inhibitory concentration (MIC) is greater than 100 µg/mL in assay [7]; 20 µg/mL (≈ 74 µM) in [8]; 40 µg/mL (≈ 148 µM) in assay [9]; greater than 100 µg/mL in [10]; greater than 100 µg/mL in [11]; greater than 100 µg/mL in assay [12]. Further, the MIC in assay [13] is greater than 100 µg/mL; in [14] it was 10 µg/mL (≈ 37 µM); in assay [15], 20 µg/mL (≈ 74 µM); in [16], 75 µg/mL (≈ 277 µM); in assay [17], greater than 100 µg/mL; in assay [18] it was 20 µg/mL (≈ 74 µM). Also, the MIC was found to be 20 µg/mL (≈ 74 µM) in [19] and 50 µg/mL (≈ 185 µM) in assay [20].
